Calls of active or inactive are those of the source.
What was measured:
MCF7 [1] = experiment: Cytotoxicity against human MCF7 cells assessed as reduction in cell viability after 48 hrs by SRB assay; type: functional
Outline: (§1)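 Followed the NCI SRB protocol: cells exposed 48 h to a range of concentrations. GI50 is the concentration giving 50% net growth inhibition; TGI is 100% growth inhibition; LC50 kills 50% of initial cells. Mean ± SE of three separate experiments.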

SK-BR-3 [2] = experiment: Cytotoxicity against human SK-BR-3 cells assessed as reduction in cell viability incubated for 48 hrs by SRB assay; type: functional; outline: as §1
SK-BR-3 [3] = experiment: Induction of apoptosis in human SK-BR-3 cells transfected with siNMDA receptor assessed as late apoptotic cells at 25 uM after 72 hrs by Annexin V-FITC/propidium iodide staining-based flow cytometric analysis (reference value: 2 %); type: functional
MCF7 [4] = experiment: Cytotoxicity against siNMDA receptor transfected human MCF7 cells assessed as reduction in cell viability after 48 hrs by SRB assay; type: functional
Outline: (§2)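 GluN1 subunit knocked down by siNMDA R transfection, confirmed by qRT-PCR and Western blot; compared with untransfected cells. SRB viability read after 48 h exposure to a range of concentrations. Mean ± SE of three separate experiments.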

MCF7 [5] = experiment: Induction of apoptosis in human MCF7 cells assessed as early apoptotic cells at 100 uM after 72 hrs by Annexin V-FITC/propidium iodide staining-based flow cytometric analysis (reference value: 2 to 13 %); type: functional
SK-BR-3 [6] = experiment: Cytotoxicity against siNMDA receptor transfected human SK-BR-3 cells assessed as reduction in cell viability after 48 hrs by SRB assay; type: functional; outline: as §2
MCF7 [7] = experiment: Induction of apoptosis in human MCF7 cells assessed as necrotic cells at 100 uM after 72 hrs by Annexin V-FITC/propidium iodide staining-based flow cytometric analysis (reference value: 1 to 5 %); type: functional
SK-BR-3 [8] = experiment: Induction of mitochondrial membrane depolarization in human SK-BR-3 cells at 25 uM by JC1 staining based flow cytometric analysis; type: functional, cell-based
Outline: (§3)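 Mitochondrial membrane potential (Δψm) in untreated versus treated cells (MCF-7 100 μM, SKBR3 25 μM), assessed by JC-1 staining.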

MCF7 [9] = experiment: Induction of apoptosis in human MCF7 cells assessed as fold increase in cleavage of pro-caspase 3 at 100 uM incubated for 72 hrs by Western blot analysis relative to control; type: functional
Outline: (§4)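 Caspase-3 immunoblot after 72 h treatment (MCF-7 100 μM, SKBR3 25 μM), tracking procaspase-3 cleavage to the active form. Densitometry normalised to GAPDH loading control.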

MCF7 [10] = experiment: Induction of apoptosis in human MCF7 cells assessed as necrotic cells at 100 uM after 48 hrs by Annexin V-FITC/propidium iodide staining-based flow cytometric analysis (reference value: 7 %); type: functional
[11] = Metabolic stability in human liver microsomes; type: ADME, Microsome
MCF7 [12] = experiment: Induction of ROS generation in human MCF7 cells at 100 uM pretreated for 1 hr with ROS scavenger, NAC followed by compound addition and measured after 72 hrs by DCFDA staining-based flow cytometric analysis; type: functional, cell-based
Outline: (§5)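 MCF-7 treated at 100 μM, SKBR3 at 25 μM, for 24, 48 and 72 h, alone or after NAC (10 mM) pretreatment. ROS measured by DCFDA staining and flow cytometry. Significance set at p < 0.01 vs untreated or vs treated-alone cells.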

MCF7 [13] = experiment: Induction of apoptosis in human MCF7 cells assessed as late apoptotic cells at 100 uM after 48 hrs by Annexin V-FITC/propidium iodide staining-based flow cytometric analysis (reference value: 2 %); type: functional
SK-BR-3 [14] = experiment: Induction of apoptosis in human SK-BR-3 cells at 25 uM by AnnexinV-FITC/PI staining based flow cytometric analysis; type: functional, cell-based; conditions: time hrs 48-72, TDE = time-dependent effect
SK-BR-3 [15] = experiment: Induction of apoptosis in human SK-BR-3 cells assessed as necrotic cells at 25 uM after 48 hrs by Annexin V-FITC/propidium iodide staining-based flow cytometric analysis (reference value: 2 %); type: functional
[16] = Apparent permeability in human Caco2 cells; type: ADME, cell-based; conditions: caco-2
SK-BR-3 [17] = experiment: Induction of apoptosis in human SK-BR-3 cells transfected with si-NMDA receptor assessed as necrotic cells at 25 uM after 72 hrs by Annexin V-FITC/propidium iodide staining-based flow cytometric analysis (reference value: 4 %); type: functional
MCF7 [18] = experiment: Induction of apoptosis in human MCF7 cells transfected with siNMDA receptor assessed as late apoptotic cells at 100 uM after 72 hrs by Annexin V-FITC/propidium iodide staining-based flow cytometric analysis (reference value: 4 %); type: functional
MCF7 [19] = experiment: Induction of apoptosis in human MCF7 cells transfected with siNMDA receptor assessed as early apoptotic cells at 100 uM after 72 hrs by Annexin V-FITC/propidium iodide staining-based flow cytometric analysis (reference value: 33 %); type: functional
SK-BR-3 [20] = experiment: Induction of apoptosis in human SK-BR-3 cells assessed as late apoptotic cells at 25 uM after 72 hrs by Annexin V-FITC/propidium iodide staining-based flow cytometric analysis (reference value: 1 to 3 %); type: functional
MCF7 [21] = experiment: Induction of apoptosis in human MCF7 cells after 48 to 72 hrs by AnnexinV-FITC/PI staining based flow cytometric analysis; type: functional, cell-based; conditions: time hrs 48-72
SK-BR-3 [22] = experiment: Induction of apoptosis in human SK-BR-3 cells assessed as necrotic cells at 25 uM after 72 hrs by Annexin V-FITC/propidium iodide staining-based flow cytometric analysis (reference value: 1 to 3 %); type: functional
[23] = Displacement of [3H]-(+)-MK-801 from PCP binding site of NMDA receptor in pig brain cortex membranes after 120 mins by scintillation counting analysis; type: cell membranes, Sus scrofa, Cerebral cortex, Membrane
SK-BR-3 [24] = experiment: Induction of apoptosis in human SK-BR-3 cells assessed as early apoptotic cells at 25 uM after 72 hrs by Annexin V-FITC/propidium iodide staining-based flow cytometric analysis (reference value: 1 to 9 %); type: functional
MCF7 [25] = experiment: Induction of apoptosis in human MCF7 cells assessed as early apoptotic cells at 100 uM after 48 hrs by Annexin V-FITC/propidium iodide staining-based flow cytometric analysis (reference value: 16 %); type: functional
SK-BR-3 [26] = experiment: Induction of apoptosis in human SK-BR-3 cells assessed as late apoptotic cells at 25 uM after 48 hrs by Annexin V-FITC/propidium iodide staining-based flow cytometric analysis (reference value: 2 %); type: functional
MCF7 [27] = experiment: Induction of apoptosis in human MCF7 cells transfected with siNMDA receptor assessed as active caspase-3 level at 100 uM incubated for 72 hrs by Western blot analysis; type: functional, cell-based
Outline: (§6)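 Cells transfected with siNMDA R (GluN1) or left untransfected, then treated 72 h (MCF-7 100 μM, SKBR3 25 μM) or left untreated. Cleaved caspase-3 detected by immunoblot; densitometry normalised to GAPDH; p < 0.01 threshold.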

SK-BR-3 [28] = experiment: Induction of apoptosis in human SK-BR-3 cells assessed as fold increase in cleavage of pro-caspase 3 at 25 uM incubated for 72 hrs by Western blot analysis relative to control; type: functional; outline: as §4
MCF7 [29] = experiment: Induction of mitochondrial membrane depolarization in human MCF7 cells at 100 uM by JC1 staining based flow cytometric analysis; type: functional, cell-based; outline: as §3
MCF7 [30] = experiment: Induction of apoptosis in human MCF7 cells at 100 uM by AnnexinV-FITC/PI staining based flow cytometric analysis; type: functional, cell-based; conditions: time hrs 48-72, TDE = time-dependent effect
SK-BR-3 [31] = experiment: Induction of ROS generation in human SK-BR-3 cells at 25 uM after 72 hrs by DCFDA staining-based flow cytometric analysis; type: functional, cell-based; outline: as §5
MCF7 [32] = experiment: Induction of ROS generation in human MCF7 cells at 100 uM after 72 hrs by DCFDA staining-based flow cytometric analysis; type: functional, cell-based; outline: as §5
SK-BR-3 [33] = experiment: Induction of apoptosis in human SK-BR-3 cells transfected with siNMDA receptor assessed as active caspase-3 level at 25 uM incubated for 72 hrs by Western blot analysis; type: functional, cell-based; outline: as §6
SK-BR-3 [34] = experiment: Induction of ROS generation in human SK-BR-3 cells at 25 uM pretreated for 1 hr with ROS scavenger, NAC followed by compound addition and measured after 72 hrs by DCFDA staining-based flow cytometric analysis; type: functional, cell-based; outline: as §5
MCF7 [35] = experiment: Induction of apoptosis in human MCF7 cells assessed as late apoptotic cells at 100 uM after 72 hrs by Annexin V-FITC/propidium iodide staining-based flow cytometric analysis (reference value: 1 to 2 %); type: functional
MCF7 [36] = experiment: Induction of apoptosis in human MCF7 cells transfected with siNMDA receptor assessed as necrotic cells at 100 uM after 72 hrs by Annexin V-FITC/propidium iodide staining-based flow cytometric analysis (reference value: 3 %); type: functional
SK-BR-3 [37] = experiment: Induction of apoptosis in human SK-BR-3 cells assessed as early apoptotic cells at 25 uM after 48 hrs by Annexin V-FITC/propidium iodide staining-based flow cytometric analysis (reference value: 9 %); type: functional
SK-BR-3 [38] = experiment: Induction of apoptosis in human SK-BR-3 cells after 48 to 72 hrs by AnnexinV-FITC/PI staining based flow cytometric analysis; type: functional, cell-based; conditions: time hrs 48-72
SK-BR-3 [39] = experiment: Induction of apoptosis in human SK-BR-3 cells transfected with siNMDA receptor assessed as early apoptotic cells at 25 uM after 72 hrs by Annexin V-FITC/propidium iodide staining-based flow cytometric analysis (reference value: 35 %); type: functional

SMILES: CN[C@]1(c2ccccc2Cl)CCCCC1=O [ESKETAMINE]
- GI50 (MCF7 [1]): > 300 µM
- TGI (MCF7 [1]): > 300 µM
- GI50 (SK-BR-3 [2]): > 300 µM
- TGI (SK-BR-3 [2]): > 300 µM

SMILES: C[C@]12N[C@H](Cc3ccccc31)c1ccccc12 [DIZOCILPINE]
- GI50 (MCF7 [1]): > 300 µM
- TGI (MCF7 [1]): > 300 µM
- GI50 (SK-BR-3 [2]): > 300 µM
- TGI (SK-BR-3 [2]): > 300 µM

SMILES: NC[C@@H]1COC[C@](c2ccccc2)(C2CCCCC2)O1 (relative stereo)
- GI50 (MCF7 [1]): 89.7 µM
- LC50 (concentration killing 50% of initial cells) (MCF7 [1]): 244 µM
- TGI (MCF7 [1]): 148 µM
- GI50 (SK-BR-3 [2]): 25.8 µM
- LC50 (concentration killing 50% of initial cells) (SK-BR-3 [2]): > 300 µM
- TGI (SK-BR-3 [2]): 180 µM

SMILES: NC[C@H]1COCC(c2ccccc2)(c2ccccc2)O1
- Activity (SK-BR-3 [3]): 3%
- GI50 (MCF7 [4]): 520 µM
- Activity (MCF7 [5]): 16%
- GI50 (SK-BR-3 [6]): 57 µM
- Activity (MCF7 [1]): Dose-dependent effect
- GI50 (MCF7 [1]): 99 µM
- Activity (MCF7 [7]): 9%
- Activity (SK-BR-3 [8]): inactive
- fold change (FC) (MCF7 [9]): 3.2
- Activity (MCF7 [10]): 8%
- Stabilty [11]: Stable
- Activity (MCF7 [12]): inactive
- Activity (MCF7 [13]): 8%
- Activity (SK-BR-3 [14]): Tde
- Activity (SK-BR-3 [15]): 4%
- permeability [16]: Permeable
- Activity (SK-BR-3 [17]): 8%
- Activity (MCF7 [18]): 5%
- Activity (MCF7 [19]): 26%
- Activity (SK-BR-3 [20]): 15%
- Activity (SK-BR-3 [2]): Dose-dependent effect
- GI50 (SK-BR-3 [2]): 23 µM
- Activity (MCF7 [21]): Dose-dependent effect
- Activity (SK-BR-3 [22]): 17%
- Ki [23]: > 10 µM
- Activity (SK-BR-3 [24]): 11%
- Activity (MCF7 [25]): 26%
- Activity (SK-BR-3 [26]): 5%
- Activity (MCF7 [27]): inactive
- fold change (FC) (SK-BR-3 [28]): 5.1
- Activity (MCF7 [29]): inactive
- Activity (MCF7 [30]): Tde
- Activity (SK-BR-3 [31]): Active
- Activity (MCF7 [32]): Active
- Activity (SK-BR-3 [33]): inactive
- Activity (SK-BR-3 [34]): inactive
- Activity (MCF7 [35]): 19%
- Activity (MCF7 [36]): 7%
- Activity (SK-BR-3 [37]): 19%
- Activity (SK-BR-3 [38]): Dose-dependent effect
- Activity (SK-BR-3 [39]): 24%

Source: ChEMBL document CHEMBL4665645, “Role of the NMDA Receptor in the Antitumor Activity of Chiral 1,4-Dioxane Ligands in MCF-7 and SKBR3 Breast Cancer Cells” (ACS Med Chem Lett, 2019)
